Source: ChEMBL document CHEMBL1151448, “Comparative antianaerobic activities of doripenem determined by MIC and time-kill analysis” (2008)
In brackets after ≈: the same amount, converted by molar mass. Activity calls are given as the source filed them. No cut-off for these calls is given here.

Columns and labels:
Prevotella nigrescens = experiment: Antimicrobial activity against beta lactamase-positive Prevotella nigrescens isolated from intra-abdominal infection and pelvic inflammatory disease patients after 48 hrs by agar dilution method; type: functional
Summary of the method: (§1)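 CLSI agar dilution on brucella blood agar supplemented with laked sheep blood, hemin and vitamin K. Inocula of about 1 × 10^5 CFU/spot were applied by Steers replicator, and plates were incubated 48 h at 35°C in an anaerobic glove box. MIC was the concentration giving marked growth reduction versus the anaerobic control plate. QC strains were included each run, and β-lactamase was detected by Cefinase disk.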

Clostridium perfringens [1] = experiment: Antimicrobial activity against Clostridium perfringens isolated from intra-abdominal infection and pelvic inflammatory disease patients after 48 hrs by agar dilution method; type: functional
Summary of the method: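 CLSI agar dilution on brucella blood agar supplemented with laked sheep blood, hemin and vitamin K. Inoculum about 1 × 10^5 CFU/spot, applied by Steers replicator. Plates incubated 48 h at 35°C in an anaerobic glove box. MIC is the concentration giving marked growth reduction versus the anaerobic control plate. Standard QC strains included in each run.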

Fusobacterium nucleatum = experiment: Antimicrobial activity against beta lactamase-positive Fusobacterium nucleatum isolated from intra-abdominal infection and pelvic inflammatory disease patients after 48 hrs by time kill analysis; type: functional
Summary of the method: (§2)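 The MIC was read by inspecting macrodilution time-kill tubes. Vials held prereduced brucella broth with 5% laked horse blood cells, hemin 5 μg/ml and vitamin K1 1 μg/ml. Final inoculum was 10^6–10^7 CFU/ml, prepared inside the anaerobe chamber. Vials were incubated 48 h at 35°C in a shaking water bath.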

Prevotella bivia = experiment: Antimicrobial activity against beta lactamase-positive Prevotella bivia isolated from intra-abdominal infection and pelvic inflammatory disease patients after 48 hrs by agar dilution method; type: functional; summary of the method: as §1
Clostridioides difficile [2] = experiment: Bactericidal activity against Clostridium difficile isolated from intra-abdominal infection and pelvic inflammatory disease patients assessed as 99.9% bacterial killing at 2 times MIC after 48 hrs by time kill analysis; type: functional, organism-based
Summary of the method: (§3)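 Macrodilution time-kill in prereduced brucella broth with 5% laked horse blood, hemin 5 μg/ml and vitamin K1 1 μg/ml, at final inoculum 10^6–10^7 CFU/ml. […] Viable counts were taken at 6, 12, 24 and 48 h on plates incubated 48 h anaerobically. 99.9% kill was taken as bactericidal.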

Finegoldia magna [3] = experiment: Bactericidal activity against beta lactamase-positive Finegoldia magna isolated from intra-abdominal infection and pelvic inflammatory disease patients assessed as 99.9% bacterial killing at 2 times MIC after 48 hrs by time kill analysis; type: functional, organism-based; summary of the method: as §3
Thomasclavelia ramosa = experiment: Antimicrobial activity against Clostridium ramosum isolated from intra-abdominal infection and pelvic inflammatory disease patients after 48 hrs by agar dilution method; type: functional; summary of the method: as §1
Prevotella intermedia [4] = experiment: Antimicrobial activity against beta lactamase-positive Prevotella intermedia isolated from intra-abdominal infection and pelvic inflammatory disease patients after 48 hrs by agar dilution method; type: functional; summary of the method: as §1
[5] = tested on: Enterocloster clostridioformis; experiment: Antimicrobial activity against Clostridium clostridioforme isolated from intra-abdominal infection and pelvic inflammatory disease patients after 48 hrs by agar dilution method; type: functional; summary of the method: as §1
[6] = tested on: Peptoniphilus asaccharolyticus; experiment: Antimicrobial activity against Peptoniphilus asaccharolyticus isolated from intra-abdominal infection and pelvic inflammatory disease patients after 48 hrs by agar dilution method; type: functional; summary of the method: as §1
Phocaeicola vulgatus = experiment: Antimicrobial activity against beta lactamase-positive Bacteroides vulgatus isolated from intra-abdominal infection and pelvic inflammatory disease patients after 48 hrs by agar dilution method; type: functional; summary of the method: as §1
Porphyromonas gingivalis = experiment: Antimicrobial activity against Porphyromonas gingivalis isolated from intra-abdominal infection and pelvic inflammatory disease patients after 48 hrs by agar dilution method; type: functional; summary of the method: as §1
Prevotella intermedia [7] = experiment: Antimicrobial activity against beta lactamase-positive Prevotella intermedia isolated from intra-abdominal infection and pelvic inflammatory disease patients after 48 hrs by time kill analysis; type: functional; summary of the method: as §2
Fusobacterium varium = experiment: Antimicrobial activity against Fusobacterium varium isolated from intra-abdominal infection and pelvic inflammatory disease patients after 48 hrs by agar dilution method; type: functional; summary of the method: as §1
[8] = tested on: Paraclostridium bifermentans; experiment: Antimicrobial activity against Clostridium bifermentans isolated from intra-abdominal infection and pelvic inflammatory disease patients after 48 hrs by agar dilution method; type: functional; summary of the method: as §1
Clostridium cadaveris = experiment: Antimicrobial activity against Clostridium cadaveris isolated from intra-abdominal infection and pelvic inflammatory disease patients after 48 hrs by agar dilution method; type: functional; summary of the method: as §1
Anaerococcus prevotii = experiment: Antimicrobial activity against Anaerococcus prevotii isolated from intra-abdominal infection and pelvic inflammatory disease patients after 48 hrs by agar dilution method; type: functional; summary of the method: as §1
[9] = tested on: Bacteroides thetaiotaomicron; experiment: Antimicrobial activity against beta lactamase-positive Bacteroides thetaiotaomicron isolated from intra-abdominal infection and pelvic inflammatory disease patients after 48 hrs by agar dilution method; type: functional; summary of the method: as §1
Clostridium perfringens [10] = experiment: Bactericidal activity against Clostridium perfringens isolated from intra-abdominal infection and pelvic inflammatory disease patients assessed as bacterial killing at 2 times MIC after 48 hrs by time kill analysis; type: functional
Summary of the method: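 Time-kill in prereduced brucella broth with 5% laked horse blood cells, hemin and vitamin K1. […] Viable counts taken at 6, 12, 24 and 48 h, plates incubated 48 h anaerobically. Kill scored as 90%, 99% or 99.9%; 99.9% defines bactericidal.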

Bacteroides ovatus = experiment: Antimicrobial activity against beta lactamase-positive Bacteroides ovatus isolated from intra-abdominal infection and pelvic inflammatory disease patients after 48 hrs by agar dilution method; type: functional; summary of the method: as §1
[11] = tested on: Paeniclostridium sordellii; experiment: Antimicrobial activity against Clostridium sordellii isolated from intra-abdominal infection and pelvic inflammatory disease patients after 48 hrs by agar dilution method; type: functional; settings: Paraclostridium sordellii; summary of the method: as §1
[Clostridium] innocuum = Antimicrobial activity against Clostridium innocuum isolated from intra-abdominal infection and pelvic inflammatory disease patients after 48 hrs by agar dilution method; type: functional; summary of the method: as §1
Clostridioides difficile [12] = experiment: Bactericidal activity against Clostridium difficile isolated from intra-abdominal infection and pelvic inflammatory disease patients assessed as bacterial killing at MIC after 24 hrs by time kill analysis; type: functional; summary of the method: as §3
[13] = tested on: Prevotella melaninogenica; experiment: Antimicrobial activity against beta lactamase-positive Prevotella melaninogenica isolated from intra-abdominal infection and pelvic inflammatory disease patients after 48 hrs by agar dilution method; type: functional; summary of the method: as §1
Finegoldia magna [14] = experiment: Bactericidal activity against beta lactamase-positive Finegoldia magna isolated from intra-abdominal infection and pelvic inflammatory disease patients assessed as bacterial killing at MIC after 24 hrs by time kill analysis; type: functional
Summary of the method: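 Anaerobic macrodilution time-kill. Inoculum from brucella blood plates, prepared and diluted in prereduced brucella broth inside the anaerobe chamber. Final 10^6 to 10^7 CFU/ml in prereduced brucella broth with 5% laked horse blood cells, 5 μg/ml hemin and 1 μg/ml vitamin K1. […] Shaken at 35°C for 48 h. Viable counts taken at 6, 12, 24 and 48 h. 99.9% kill taken as bactericidal.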

Clostridium perfringens [15] = experiment: Antimicrobial activity against Clostridium perfringens isolated from intra-abdominal infection and pelvic inflammatory disease patients after 48 hrs by time kill analysis; type: functional
Summary of the method: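 Macrodilution in prereduced brucella broth with 5% laked horse blood cells, 5 μg/ml hemin and 1 μg/ml vitamin K1. Final inoculum 10^6 to 10^7 CFU/ml, prepared inside the anaerobe chamber. Vials incubated 48 h at 35°C in a shaking water bath. MIC read by inspecting the time-kill tubes, alongside an antibiotic-free growth control.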

Bacteroides fragilis = experiment: Bactericidal activity against beta lactamase-positive Bacteroides fragilis isolated from intra-abdominal infection and pelvic inflammatory disease patients assessed as bacterial killing at 2 times MIC after 48 hrs by time kill analysis; type: functional; summary of the method: as §3

## C[C@@H](O)[C@H]1C(=O)N2C(C(=O)O)=C(S[C@@H]3CN[C@H](CNS(N)(=O)=O)C3)[C@H](C)[C@H]12 [DORIPENEM]
Prevotella nigrescens
  MIC50: 0.03 µg/mL (≈ 0.0713 µM)
  MIC90: 0.06 µg/mL (≈ 0.143 µM)
Clostridium perfringens [1]
  MIC50: 0.03 µg/mL (≈ 0.0713 µM)
  MIC90: 0.03 µg/mL (≈ 0.0713 µM)
Fusobacterium nucleatum
  MIC: 0.016 µg/mL (≈ 0.038 µM)
Prevotella bivia
  MIC: 0.06 µg/mL (≈ 0.143 µM)
  MIC50: 0.06 µg/mL (≈ 0.143 µM)
  MIC90: 0.125 µg/mL (≈ 0.297 µM)
Clostridioides difficile [2]
  Activity: inactive
Finegoldia magna [3]
  Activity: inactive
Thomasclavelia ramosa
  MIC: 0.5 µg/mL (≈ 1.19 µM)
  MIC50: 0.5 µg/mL (≈ 1.19 µM)
Prevotella intermedia [4]
  MIC50: 0.03 µg/mL (≈ 0.0713 µM)
  MIC90: 0.125 µg/mL (≈ 0.297 µM)
[5]
  MIC: 1 µg/mL (≈ 2.38 µM)
[6]
  MIC: ≤ 0.016 µg/mL
  MIC50: ≤ 0.016 µg/mL
  MIC90: 0.03 µg/mL (≈ 0.0713 µM)
Phocaeicola vulgatus
  MIC50: 0.25 µg/mL (≈ 0.595 µM)
  MIC90: 1 µg/mL (≈ 2.38 µM)
Porphyromonas gingivalis
  MIC: ≤ 0.016 µg/mL
Prevotella intermedia [7]
  MIC: 0.06 µg/mL (≈ 0.143 µM)
Fusobacterium varium
  MIC50: 0.125 µg/mL (≈ 0.297 µM)
  MIC90: 0.125 µg/mL (≈ 0.297 µM)
[8]
  MIC: 0.06 µg/mL (≈ 0.143 µM)
Clostridium cadaveris
  MIC: 0.03 µg/mL (≈ 0.0713 µM)
Anaerococcus prevotii
  MIC: 0.03 µg/mL (≈ 0.0713 µM)
[9]
  MIC: 0.25 µg/mL (≈ 0.595 µM)
  MIC50: 0.25 µg/mL (≈ 0.595 µM)
  MIC90: 0.5 µg/mL (≈ 1.19 µM)
Clostridium perfringens [10]
  Activity: 99%
Bacteroides ovatus
  MIC: 0.25 µg/mL (≈ 0.595 µM)
  MIC50: 0.25 µg/mL (≈ 0.595 µM)
  MIC90: 1 µg/mL (≈ 2.38 µM)
[11]
  MIC: 0.03 µg/mL (≈ 0.0713 µM)
[Clostridium] innocuum
  MIC: 1 µg/mL (≈ 2.38 µM)
  MIC50: 1 µg/mL (≈ 2.38 µM)
Clostridioides difficile [12]
  Activity: 90%
[13]
  MIC50: 0.03 µg/mL (≈ 0.0713 µM)
  MIC90: 0.06 µg/mL (≈ 0.143 µM)
Finegoldia magna [14]
  Activity: 90%
Clostridium perfringens [15]
  MIC: 0.03 µg/mL (≈ 0.0713 µM)
Bacteroides fragilis
  Activity: 99%

## C[C@@H](O)[C@H]1C(=O)N2C(C(=O)O)=C(SCCNC=N)C[C@H]12 [IMIPENEM ANHYDROUS]
Prevotella nigrescens
  MIC50: 0.03 µg/mL (≈ 0.1 µM)
  MIC90: 0.03 µg/mL (≈ 0.1 µM)
Clostridium perfringens [1]
  MIC50: 0.06 µg/mL (≈ 0.2 µM)
  MIC90: 0.125 µg/mL (≈ 0.418 µM)
Fusobacterium nucleatum
  MIC: 0.016 µg/mL (≈ 0.0534 µM)
Prevotella bivia
  MIC50: 0.03 µg/mL (≈ 0.1 µM)
  MIC90: 0.06 µg/mL (≈ 0.2 µM)
Clostridioides difficile [2]
  Activity: inactive
Finegoldia magna [3]
  Activity: inactive
Thomasclavelia ramosa
  MIC: 0.25 µg/mL (≈ 0.835 µM)
  MIC50: 0.25 µg/mL (≈ 0.835 µM)
Prevotella intermedia [4]
  MIC50: 0.03 µg/mL (≈ 0.1 µM)
  MIC90: 0.125 µg/mL (≈ 0.418 µM)
[5]
  MIC: 2 µg/mL (≈ 6.68 µM)
[6]
  MIC: ≤ 0.016 µg/mL
  MIC50: ≤ 0.016 µg/mL
  MIC90: 0.03 µg/mL (≈ 0.1 µM)
Phocaeicola vulgatus
  MIC50: 0.5 µg/mL (≈ 1.67 µM)
  MIC90: 1 µg/mL (≈ 3.34 µM)
Porphyromonas gingivalis
  MIC: ≤ 0.016 µg/mL
Prevotella intermedia [7]
  MIC: 0.03 µg/mL (≈ 0.1 µM)
Fusobacterium varium
  MIC50: 1 µg/mL (≈ 3.34 µM)
  MIC90: 1 µg/mL (≈ 3.34 µM)
[8]
  MIC: 0.25 µg/mL (≈ 0.835 µM)
Clostridium cadaveris
  MIC: 0.125 µg/mL (≈ 0.418 µM)
Anaerococcus prevotii
  MIC: ≤ 0.016 µg/mL
[9]
  MIC: 0.25 µg/mL (≈ 0.835 µM)
  MIC50: 0.25 µg/mL (≈ 0.835 µM)
  MIC90: 0.5 µg/mL (≈ 1.67 µM)
Clostridium perfringens [10]
  Activity: 99%
Bacteroides ovatus
  MIC50: 0.25 µg/mL (≈ 0.835 µM)
  MIC90: 0.5 µg/mL (≈ 1.67 µM)
[11]
  MIC: 0.125 µg/mL (≈ 0.418 µM)
[Clostridium] innocuum
  MIC: 1 µg/mL (≈ 3.34 µM)
  MIC50: 1 µg/mL (≈ 3.34 µM)
Clostridioides difficile [12]
  Activity: 90%
[13]
  MIC50: 0.03 µg/mL (≈ 0.1 µM)
  MIC90: 0.03 µg/mL (≈ 0.1 µM)
Finegoldia magna [14]
  Activity: 90%
Clostridium perfringens [15]
  MIC: 0.06 µg/mL (≈ 0.2 µM)
Bacteroides fragilis
  Activity: 99%
